Assay outcomes (PubChem)
LEDGF integ inh – blocks HIV-1 LEDGF/p75-dependent DNA integration | actives 0.64% (n = 370,000) | inhibition, % at 3.7 µM | TR-FRET IN-LEDGF/p75 DNA integration, Eu/Cy5;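 active = inhibition above the screen-wide mean plus 3 SD, cut at about 13% in these data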;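 also: signal is the Cy5 over europium emission ratio at 671 and 618 nm; 0% = plate median of compound wells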
MBD2 DNA inh – inhibitors of human MBD2 binding to methylated oligonucleotide; inhibition, % at 4.4 µM; Q9UBB5; TR-FRET; actives 0.31% (n = 370,000); in the data active = inhibition above about 13%
TDP2 absorb – TDP2 (human) inhibition, absorbance primary screen; O95551; recombinant TDP2, T5PNP hydrolysis, p-nitrophenol absorbance 415 nm; inhibition, % at 12.8 µM; actives 0.34% (n = 370,000);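 active = inhibition above the mean of all tested compounds plus 3 SD, set per campaign, cut at about 25% in these data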;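 also: 0% = DMSO with enzyme and 100% = buffer with substrate but no TDP2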
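System – recombinant human TDP2 · Amount – 120 nM TDP2 per well · Buffer or medium – Mg2+-containing Tris-HCl buffer, pH 7.5 · Reagent – T5PNP substrate, 5 mM · Dosing – 12.8 µM single point, 1% DMSO · Incubation – 2 h at 37 °C · Measured by – epi absorbance · Read-out basis – percent inhibition · Benchmarks – high control without enzyme, low control DMSO plus TDP2 · Repeats – singlicate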
Rin1-Abl PPI inh – inhibitors of human Rin1-Abl protein interaction. actives 0.4% (n = 360,000). P00519+Q13671. TR-FRET Rin1/Abl binding, biochemical. inhibition, % at 7.35 µM; in the data active = inhibition above about 5%, passing the limit was not always enough
UHRF1 MBD2 ctr – human UHRF1 methylated DNA binding inhibitors. Q96T88. UHRF1 binding to methylated oligo, TR-FRET. inhibition, % at 4.4 µM. actives 0.75% (n = 370,000). AID 687016; in the data active = inhibition above about 21%;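 also: UHRF1 SRA domain binding a hemimethylated CpG hairpin DNA probe; 0% = median of test compound wells and 100% = reference inhibitor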
Target sequence (Q96T88 whole entry, looked up, the tested form may be a part): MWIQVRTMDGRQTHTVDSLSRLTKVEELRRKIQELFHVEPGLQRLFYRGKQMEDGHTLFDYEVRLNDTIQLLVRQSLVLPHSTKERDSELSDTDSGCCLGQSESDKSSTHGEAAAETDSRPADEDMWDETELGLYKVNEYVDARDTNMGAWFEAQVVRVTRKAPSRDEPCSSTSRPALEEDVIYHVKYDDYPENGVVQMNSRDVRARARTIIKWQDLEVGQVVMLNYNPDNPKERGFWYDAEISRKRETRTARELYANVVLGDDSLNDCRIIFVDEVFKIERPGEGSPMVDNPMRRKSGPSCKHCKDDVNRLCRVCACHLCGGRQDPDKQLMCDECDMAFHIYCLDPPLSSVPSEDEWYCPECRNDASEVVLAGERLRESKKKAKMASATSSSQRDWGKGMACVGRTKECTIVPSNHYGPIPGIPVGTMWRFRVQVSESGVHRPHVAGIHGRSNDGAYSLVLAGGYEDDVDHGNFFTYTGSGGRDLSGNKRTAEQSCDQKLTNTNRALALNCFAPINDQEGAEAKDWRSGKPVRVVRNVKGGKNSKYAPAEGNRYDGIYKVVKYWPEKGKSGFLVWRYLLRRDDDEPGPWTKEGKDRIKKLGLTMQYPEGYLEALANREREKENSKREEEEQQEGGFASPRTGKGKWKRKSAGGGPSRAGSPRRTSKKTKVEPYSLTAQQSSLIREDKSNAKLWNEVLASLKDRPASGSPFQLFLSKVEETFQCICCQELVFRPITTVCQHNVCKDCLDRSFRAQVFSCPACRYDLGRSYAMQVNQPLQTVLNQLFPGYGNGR
* marks the source's active call; other numbers are inactive results; · = not tested or not shown. Only some compounds are listed: those with a hit (about 1.9% of all), similar ones and a draw of the others.

SMILES | LEDGF integ inh | MBD2 DNA inh | TDP2 absorb | Rin1-Abl PPI inh | UHRF1 MBD2 ctr
Fc1cccc(Cl)c1CNC(c1ccccc1)c1ccccc1 | 2.1 | -3.7 | -2.1 | -0.6 | 58.0*
CCC(COC(=O)c1ccccc1)Oc1cc(NCc2ccccc2)c2ncn(C(C)C)c2c1 (configuration not stated) | 6.7 | -8.4 | 36.0* | -0.8 | -5.7
CCn1cc(C2C(C(=O)Nc3cc(C)ccn3)=C(C)NC3=C2C(=O)CC(C)(C)C3)c(C)n1 (configuration not stated) | -2.5 | 12.9 | 1.2 | 0.2 | 26.0*
O=C1C(=Cc2ccc(Br)o2)C(=O)c2ccccc21 | · | · | · | 8.7* | ·
COC(=O)c1cccc(Cn2ccc3ccc(-c4ccc5ccn(C(=O)C6CC6)c5c4)cc32)c1 | 1.1 | 1.6 | 2.5 | · | -4.3
Cc1ccccc1N1CCN(C(=O)CN2C(=O)CC(C)(C)S(=O)(=O)c3ccccc32)CC1 | -1.1 | 1.9 | 14.8 | · | -1.7
C/C(=N/NC(=O)C1CC1(c1ccccc1)c1ccccc1)c1ccco1 (configuration not stated) | -0.5 | 1.8 | -0.5 | 3.5 | 27.8*
O=C1CCCC(O)=C1N=Nc1ccc2c(c1)OCO2 | -0.3 | -25.9 | -14.2 | -12.3 | -25.1
O=C(Nc1ccc(OC(F)F)cc1)c1ncc(Cl)c(Cl)c1Cl | -4.8 | 12.9 | -3.0 | -1.3 | 24.0*
COc1ccc(S[C@]2(C(=O)NCCCN(C)C)CC(=O)N[C@@H]2c2ccc(OC)cc2)cc1 | -0.5 | -2.0 | -3.5 | · | -1.9
COc1cc2c(=O)n(CCC(=O)NCC3CCCO3)c(=O)n(CC(=O)Nc3ccc(C)c(C)c3)c2cc1OC (configuration not stated) | 3.4 | 2.0 | -10.4 | 0.2 | 0.9
COc1ccc(CN2CCC(C(=O)Nc3ccc(Oc4cccnc4)cc3)CC2)cc1 | -0.9 | 0.2 | 4.7 | 8.2* | 0.5
Cc1nc2ccc(C(=O)N3c4ccccc4CC3C)cc2s1 (configuration not stated) | -1.9 | 5.4 | -2.6 | 0.3 | 23.2*
O=C(O)c1cnn2c(-c3ccccc3)ccnc12 | -2.5 | -0.2 | 10.1 | -0.6 | -0.4
COC(=O)c1ccc2nc(-c3ccc(OC)c(OC)c3)c(Cc3ccccc3C(F)(F)F)n2c1 | 2.1 | 5.4 | 1.9 | · | 23.5*
CCOc1ccc(-n2c(C)cc(C(=O)NS(=O)(=O)c3ccc(C)cc3)c2C)cc1 | -2.4 | 2.3 | -1.4 | -0.7 | 52.3*
Cc1ccc(NC(=O)c2ncc(Cl)c(Cl)c2Cl)cc1C | 1.2 | 4.1 | 2.7 | 3.8 | -1.2
O=C(N/N=C/c1ccc(OC(F)F)cc1)c1ccc(CSc2nc3ccccc3[nH]2)cc1 | -1.2 | 12.8 | -5.9 | -0.4 | 24.6*
CSc1nnc(NC(=O)c2ccc3c(c2)OCO3)s1 | -0.1 | 1.5 | -3.8 | 0.4 | -0.3
O=C(C1CCN(S(=O)(=O)c2cnc[nH]2)CC1)N1CCc2ccccc2C1 | -1.5 | -2.4 | -1.8 | -3.7 | 29.6*
Cc1cccc(NC(=O)c2ccc(S(=O)(=O)NCc3ccco3)cc2)n1 | -1.0 | 3.1 | 0.3 | 1.7 | 30.3*
CN(Cc1cccc(F)c1)C(=O)C1CC(=O)N(c2ccc3c(c2)OCCO3)C1 (configuration not stated) | -4.5 | 5.1 | 1.4 | 4.3 | 60.1*
CC(C)(C)Cc1c(-c2ccc(C#N)cc2)nc2ccc(Cl)cn12 | -4.3 | 4.1 | -3.2 | 1.4 | 21.1*
C[n+]1c(-c2ccc(C=NNC(=O)c3ccc(C(=O)NN=Cc4ccc(-c5cn6ccccc6[n+]5C)cc4)cc3)cc2)cn2ccccc21 | 31.1* | 22.9* | -0.2 | · | 37.4*
Cc1ccc(-c2csc(NC(=O)/C=C/c3ccco3)c2C(=O)O)cc1 | 12.6 | 1.0 | -0.9 | -1.6 | 31.5*
SMILES | LEDGF integ inh | MBD2 DNA inh | TDP2 absorb | Rin1-Abl PPI inh | UHRF1 MBD2 ctr
CC1=NNC(=O)C1CCC(=O)N/N=C/c1ccc(Cl)cc1 (configuration not stated) | -4.8 | 1.3 | 9.1 | 0.7 | 3.4
CS(=O)(=O)c1ccc(Cl)c(NC(=O)CN2CCN(C(=O)c3cccs3)CC2)c1 | 1.7 | 6.6 | 1.2 | 1.8 | 22.6*
CCCCCN1CCCCC(NC(=O)c2ccc(F)c(F)c2)C1=O (configuration not stated) | -0.9 | 0.6 | 4.8 | · | -1.1
Cc1ccc(CNC(=O)C2CC(=O)N(C3CCCCCC3)C2)cc1 (configuration not stated) | -1.2 | 1.9 | 1.1 | 3.1 | 36.8*
CC(C)CN1C(=O)C[C@@]2(C(=O)N(C)c3ccc(NC(=O)C(C)(C)C)cc32)C1c1ccccc1 (some centres not stated) | 1.0 | -3.0 | 3.6 | · | 1.1
O=C(Nc1ccc(NC(=O)c2cc([N+](=O)[O-])ccc2N2CCOCC2)cc1)c1cccs1 | -1.9 | 8.6 | -21.1 | -1.7 | 22.7*
C[C@@H]1CCN(C2CC2)S(=O)(=O)c2c(cccc2N2CCC[C@H]2CO)O1 | 4.6 | -4.3 | -9.5 | · | -0.9
COC(=O)[C@@H]1CCCN1Cc1nc(Cc2ccccc2F)no1 | 1.5 | 3.1 | -1.5 | 0.1 | 0.9
O=C(O)c1cccn2c(=O)c3ccccc3nc12 | -2.0 | 10.8 | -3.4 | -3.0 | 20.7*
CNC(=O)COC(=O)c1cc(-c2ccco2)nc2ccccc12 | 16.1* | 3.3 | 2.0 | -4.6 | 11.3
CCCCN(C)CCCNC(=O)Cn1cc2c(n1)-c1c(oc(C(=O)N3CCCC3)c1C)CC2 | -0.7 | 2.2 | 2.5 | -4.4 | 53.1*
Cc1c(COC(=O)NC(C)C)c(COC(=O)NC(C)C)c2n1CS(=O)(=O)C2 | -4.6 | 4.0 | 3.9 | · | 26.4*
Cn1cccc1CC(=O)NN=Cc1cccc(F)c1 | -1.0 | -0.7 | 3.3 | · | -3.5
Cc1nn(-c2ccccc2)c(C)c1C(=O)Oc1ccccc1 | -0.2 | 1.3 | -8.0 | -0.8 | 32.3*
Cc1ccc(CSc2nnc(-c3ccccc3)n2Cc2ccco2)cc1 | -1.1 | -1.4 | -1.5 | · | -2.1
CCc1nc2ccc(C(=O)NCc3cccs3)cn2c1N(CC)CCN(C)C | 2.1 | 8.8 | 4.0 | 5.8 | 18.4
Cn1c(NC(=O)/C=C\c2ccccc2)cc(=O)n(C)c1=O | 0.2 | 0.2 | -11.5 | 0.6 | 25.6*
Cc1c(N=C2C=C(Br)C(=O)C(Br)=C2)c(=O)n(-c2ccccc2)n1C | 56.7* | 18.5* | 61.1* | 8.1 | 55.7*
COc1cccc(Cn2cc(COC(=O)NCCc3ccccc3)nn2)c1 | -4.0 | -3.5 | 0.2 | · | 0.0
O=[N+]([O-])c1cccc(COc2ccc(CN3CCCCC3)cc2)c1 | -4.9 | 7.0 | 5.4 | -0.7 | 20.9*
N#Cc1ccccc1OCc1cn(CC(=O)c2ccc(O)cc2)nn1 | 2.8 | 13.1 | 1.0 | 0.1 | 22.2*
COC(=O)C1CN(C2CCCC2)CCS(=O)(=O)N1Cc1cn(Cc2ccc(C)cc2)nn1 (configuration not stated) | -1.4 | -2.2 | -1.3 | · | 3.7
CCOC(=O)[C@@]12CCCC=C1N(CCc1ccc(Cl)cc1)C(=O)[C@H]2CC(=O)N1CCCCC1 | 6.4 | -5.1 | -7.5 | · | -3.2
CC(=O)CC[C@@H]1CC[C@]2(CCCN(C(=O)C(C)(C)C)C2)O1 | -1.8 | 5.9 | -0.8 | · | 2.0
CCCCCC[C@H](CN(CCCC)S(C)(=O)=O)c1ccccc1 | 1.5 | -1.2 | -0.2 | · | -3.4
